Activity calls are given as the source filed them. No cut-off for these calls is given here.
Experiments:
[1] = target: T1, NAD-dependent protein deacetylase sirtuin-2 (Homo sapiens) (UniProt Q8IXJ6); assay: Inhibition of human SIRT2 at 50 uM
T1 sequence (whole entry): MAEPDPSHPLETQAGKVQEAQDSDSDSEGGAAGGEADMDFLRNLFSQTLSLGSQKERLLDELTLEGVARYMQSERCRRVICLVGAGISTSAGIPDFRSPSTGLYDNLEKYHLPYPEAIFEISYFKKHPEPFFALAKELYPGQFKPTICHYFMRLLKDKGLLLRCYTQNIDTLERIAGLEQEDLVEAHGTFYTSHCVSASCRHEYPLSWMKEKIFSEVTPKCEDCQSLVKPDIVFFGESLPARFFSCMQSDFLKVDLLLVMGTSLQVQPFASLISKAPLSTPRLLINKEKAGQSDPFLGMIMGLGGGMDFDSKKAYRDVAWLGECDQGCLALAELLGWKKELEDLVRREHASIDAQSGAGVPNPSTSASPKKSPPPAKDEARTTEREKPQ

[2] = target: T1, NAD-dependent protein deacetylase sirtuin-2 (Homo sapiens); assay: Inhibition of human SIRT2 at 5 uM
[3] = target: T2, NAD-dependent protein deacetylase sirtuin-3, mitochondrial (Homo sapiens, UniProt Q9NTG7); assay: Inhibition of SIRT3 (unknown origin)
T2 sequence (Q9NTG7 whole entry): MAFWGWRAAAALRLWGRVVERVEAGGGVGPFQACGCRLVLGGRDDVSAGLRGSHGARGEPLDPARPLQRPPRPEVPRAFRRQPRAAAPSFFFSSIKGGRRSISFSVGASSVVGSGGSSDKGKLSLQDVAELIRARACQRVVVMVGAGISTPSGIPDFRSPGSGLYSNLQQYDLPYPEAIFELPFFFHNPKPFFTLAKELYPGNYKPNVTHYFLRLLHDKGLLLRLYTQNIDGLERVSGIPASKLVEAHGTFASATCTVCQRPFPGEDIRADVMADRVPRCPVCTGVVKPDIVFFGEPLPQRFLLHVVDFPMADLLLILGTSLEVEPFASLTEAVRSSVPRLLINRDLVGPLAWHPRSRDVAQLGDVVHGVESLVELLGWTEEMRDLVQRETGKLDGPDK

MCF7 [4] = assay: Growth inhibition of human MCF7 cells after 120 hrs by MTT assay; assay type: functional, cell-based
Method in brief: (§1)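 MCF-7 cells were kept in high-glucose DMEM with 10% FBS and penicillin/streptomycin, split at 80–90% confluency and used within 10 passages. They were seeded at 3000 cells/well, grown 24 h, then exposed for 120 h at 37°C, 5% CO2 (final DMSO 1% v/v). MTT formazan was dissolved in acidified 20% SDS and read at 570 nm. Triplicates; experiments repeated at least twice.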

[5] = Growth inhibition of human HL7702 cells at 100 uM after 120 hrs by MTT assay; assay type: cell-based; conditions: HL7702 (L02) cells, read-out: GI
[6] = target: T3, NAD-dependent protein deacetylase sirtuin-1 (Homo sapiens, UniProt Q96EB6); assay: Inhibition of SIRT1 (unknown origin)
T3 sequence (Q96EB6 whole entry): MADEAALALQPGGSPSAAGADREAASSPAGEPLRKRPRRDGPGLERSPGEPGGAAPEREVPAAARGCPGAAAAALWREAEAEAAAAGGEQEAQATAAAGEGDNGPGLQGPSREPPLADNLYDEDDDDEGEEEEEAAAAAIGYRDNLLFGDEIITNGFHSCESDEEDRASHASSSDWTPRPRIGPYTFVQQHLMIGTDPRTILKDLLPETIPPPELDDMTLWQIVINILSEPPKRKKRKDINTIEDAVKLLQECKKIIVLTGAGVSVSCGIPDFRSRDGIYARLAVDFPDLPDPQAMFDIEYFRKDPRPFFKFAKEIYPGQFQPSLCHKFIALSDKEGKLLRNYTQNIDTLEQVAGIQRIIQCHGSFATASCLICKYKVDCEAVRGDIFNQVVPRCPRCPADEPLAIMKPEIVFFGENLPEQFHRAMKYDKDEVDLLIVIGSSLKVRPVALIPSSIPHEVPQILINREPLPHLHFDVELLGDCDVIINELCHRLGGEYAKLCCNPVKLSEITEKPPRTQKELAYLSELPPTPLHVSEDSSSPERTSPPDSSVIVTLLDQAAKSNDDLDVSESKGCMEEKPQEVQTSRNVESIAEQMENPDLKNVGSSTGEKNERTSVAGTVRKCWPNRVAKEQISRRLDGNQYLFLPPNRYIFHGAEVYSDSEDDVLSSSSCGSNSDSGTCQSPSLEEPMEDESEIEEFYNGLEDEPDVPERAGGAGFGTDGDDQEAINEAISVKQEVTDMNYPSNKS

MCF7 [7] = assay: Growth inhibition of human MCF7 cells at 50 uM after 120 hrs by MTT assay; assay type: functional; method in brief: as §1

Row | SMILES | inhibition [1] [%] | inhibition [2] [%] | other results
1 | Cc1cc(C)nc(SCC(=O)Nc2ccc(NCc3cccs3)cc2)n1 | 70 | 15 | 
2 | Cc1cc(C)nc(SCC(=O)Nc2ccc(NCc3ccncc3)cc2)n1 | 43 | 10 | 
3 | Cc1cc(C)nc(SCC(=O)Nc2ccc(NCc3ccco3)cc2)n1 | 58 | 17 | 
4 | Cc1cc(C)nc(SCC(=O)Nc2cccc(COc3ccc4ccccc4c3)c2)n1 | 84 | 59 | 
5 | Cc1cc(C)nc(SCC(=O)Nc2cccc(COc3ccc(NS(=O)(=O)c4ccccc4)cc3)c2)n1 | 87 | 73 | 
6 | Cc1ccc(C(=O)Nc2ccc(S(=O)(=O)O)c3cc(S(=O)(=O)O)cc(S(=O)(=O)O)c23)cc1NC(=O)c1cccc(NC(=O)Nc2cccc(C(=O)Nc3cc(C(=O)Nc4ccc(S(=O)(=O)O)c5cc(S(=O)(=O)O)cc(S(=O)(=O)O)c45)ccc3C)c2)c1 | 73 | 31 | 
7 | Cc1cc(C)nc(SCC(=O)Nc2cccc(COc3ccccc3)c2)n1 | 96 | 71 | 
8 | Cc1cc(C)nc(SCC(=O)Nc2cccc(COc3ccc(NC(=O)c4cccs4)cc3)c2)n1 |  |  | IC50 [3]: > 300 µM; growth inhibition (GI) (MCF7 [4]): Dose-dependent effect; inhibition at 120 h, 100 µM [5]: 3%; IC50 [6]: > 300 µM; inhibition of growth at 50 µM (MCF7 [7]; MCF7, 120 h, read-out: GI): > 50%
9 | Cc1cc(C)nc(S(=O)(=O)CC(=O)Nc2ccc(Oc3ccccc3)cc2)n1 | 21 | -2 | 
10 | Cc1cc(C)nc([S+]([O-])CC(=O)Nc2ccc(Oc3ccccc3)cc2)n1 (centres undefined) | 79 | 34 | 
11 | Cc1cc(C)nc(SCC(=O)Nc2cccc(COc3ccc4[nH]ncc4c3)c2)n1 | 91 | 57 | 
12 | Cc1cc(C)nc(SCC(=O)Nc2cccc(COc3cccc4cccnc34)c2)n1 | 73 | 41 | 
13 | O=C(Nc1ccccc1-c1cn2c(CN3CCNCC3)csc2n1)c1cnc2ccccc2n1 |  |  | IC50 [3]: 0.85 µM
14 | Cc1cc(C)nc(SCC(=O)Nc2cccc(NCc3ccccc3)c2)n1 | 95 | 64 | 
15 | CC(=O)Nc1ccc(OCc2cccc(NC(=O)CSc3nc(C)cc(C)n3)c2)cc1 | 92 | 62 | 
16 | Cc1cc(C)nc(SCC(=O)Nc2cccc(COc3ccc(NS(=O)(=O)C4CC4)cc3)c2)n1 | 95 | 67 | 
17 | CC(=O)Nc1cccc(OCc2cccc(NC(=O)CSc3nc(C)cc(C)n3)c2)c1 | 99 | 68 | 
18 | Cc1cc(C)nc(SCC(=O)Nc2cccc(COc3cccc4ccccc34)c2)n1 | 79 | 42 | 
19 | Cc1cc(C)nc(SCC(=O)Nc2cccc(NCc3cccs3)c2)n1 | 93 | 60 | 

Second part, led by results:

Row | inhibition [1] [%] | inhibition [2] [%] | SMILES | other results
20 | 72 | 19 | Cc1cc(C)nc(SCC(=O)Nc2ccc(Nc3ccccc3)cc2)n1 | 
21 | 62 | 40 | Cc1cc(C)nc(SCC(=O)Nc2ccc(OCc3ccccc3)cc2)n1 | 
22 | 74 | 70 | Cc1cc(C)nc(SCC(=O)Nc2ccc(Cc3ccccc3)cc2)n1 | 
23 | 95 | 61 | Cc1cc(C)nc(SCC(=O)Nc2cccc(Nc3ccccc3)c2)n1 | 
24 | 78 | 42 | Cc1cc(C)nc(SCC(=O)Nc2ccc(Oc3ccccc3)cc2)n1 | 
25 | 24 | 1 | Cc1cc(C)nc(SCC(=O)Nc2ccc(COc3ccccc3)cc2)n1 | inhibition at 120 h, 100 µM [5]: 6%; growth inhibition (GI) (MCF7 [7]): inactive
26 | 55 | 9 | Cc1cc(C)nc(SCC(=O)Nc2ccc(NCc3ccccc3)cc2)n1 | 
27 | 96 | 73 | Cc1cc(C)nc(SCC(=O)Nc2cccc(Cc3ccccc3)c2)n1 | 
28 | 75 | 26 | Cc1cc(C)nc(SCC(=O)Nc2ccc(C(O)c3ccccc3)cc2)n1 (centres undefined) | 
29 | 92 | 49 | Cc1cc(C)nc(SCC(=O)Nc2cccc(Oc3ccccc3)c2)n1 | 
30 | 89 | 40 | Cc1cc(C)nc(SCC(=O)Nc2cccc(C(=O)c3ccccc3)c2)n1 | 
31 | 92 | 59 | Cc1cc(C)nc(SCC(=O)Nc2cccc(OCc3ccccc3)c2)n1 | 
32 | 72 | 20 | Cc1cc(C)nc(SCC(=O)Nc2ccc(CNc3ccccc3)cc2)n1 | 
33 | 90 | 49 | Cc1cc(C)nc(SCC(=O)Nc2cccc(CNc3ccccc3)c2)n1 | 
34 | 78 | 18 | Cc1cc(C)nc(SCC(=O)Nc2cccc(C(O)c3ccccc3)c2)n1 (centres undefined) | 
35 | 74 | 22 | Cc1cc(C)nc(SCC(=O)Nc2ccc(C(=O)c3ccccc3)cc2)n1 | 

— ChEMBL document CHEMBL4020726, “Discovery of 2-((4,6-dimethylpyrimidin-2-yl)thio)-N-phenylacetamide derivatives as new potent and selective human sirtuin 2 inhibitors” (Eur J Med Chem, 2017)
